Assay results published in ChEMBL document CHEMBL4020842, “Discovery of N1-(4-((7-Cyclopentyl-6-(dimethylcarbamoyl)-7 H-pyrrolo[2,3- d]pyrimidin-2-yl)amino)phenyl)- N8-hydroxyoctanediamide as a Novel Inhibitor Targeting Cyclin-dependent Kinase 4/9 (CDK4/9) and Histone Deacetlyase1 (HDAC1) against Malignant Cancer” (J Med Chem, 2018).
The source made the active and inactive calls. No cut-off for these calls is given here.

What was measured:
[1] = test system: T47D; experiment: Cytotoxicity against human T47D cells assessed as reduction in cell viability after 72 hrs by CCK8 assay; format: functional, cell-based
[2] = test system: HepG2; experiment: Induction of apoptosis in human HepG2 cells after 48 hrs by annexin V-FITC/propidium iodide staining based flow cytometry; format: functional, cell-based
[3] = target: T1, Histone deacetylase 1 (Homo sapiens, UniProt Q13547); experiment: Inhibition of HDAC1 in human Hep3B cells assessed as increase in acetylated-histone H3 level at 1 to 5 uM after 48 hrs by Western blot method; format: cell-based
[4] = target: T1, Histone deacetylase 1; experiment: Inhibition of HDAC1 in human T47D cells assessed as increase in p53 phosphorylation at Ser15 residue at 1 to 5 uM after 48 hrs by Western blot method; format: cell-based
[5] = test system: NCI-H460; experiment: Cell cycle arrest in human NCI-H460 cells assessed as accumulation at G2 phase at 2.5 to 10 uM after 24 hrs by propidium iodide staining based flow cytometry; format: functional
Procedure, shortened: (§1)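 Cells were exposed for 24 h to a range of concentrations (625 nM, 2.5 and 10 µM), with DMSO vehicle as control. They were then stained with propidium iodide and analysed by flow cytometry to obtain the percentages of cells in G0/G1, S and G2 phases.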

[6] = test system: 4T1; experiment: Antitumor activity against mouse Fluc-labeled 4T1 cells implanted in Balb/c mouse assessed as tumor growth inhibition at 90 mg/kg, ip administered daily for 18 days measured after 8 to 25 days by bioluminescence assay relative to control; format: functional; details: 4T1, ip, read-out: TGI
Procedure, shortened: (§2)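 Luciferase (Fluc) reporter introduced into 4T1 cells by lentiviral transduction. Cells implanted orthotopically into mammary fat pads of female BALB/c mice aged 6–8 weeks. Once tumours averaged 100 mm3, dosing was daily by IP injection. Bioluminescence imaging was done at days 8 and 25 to reflect viable tumour cell number. Tumour weight was recorded at study end.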

[7] = test system: HepG2; experiment: Induction of apoptosis in human HepG2 cells assessed as late apoptotic cells at 5 uM after 48 hrs by annexin V-FITC/propidium iodide staining based flow cytometry (reference value: 0.64%); format: functional
[8] = test system: HepG2; experiment: Induction of apoptosis in human HepG2 cells assessed as early apoptotic cells at 1 uM after 48 hrs by annexin V-FITC/propidium iodide staining based flow cytometry (reference value: 0.3%); format: functional
[9] = test system: A549; experiment: Induction of apoptosis in human A549 cells assessed as early apoptotic cells at 1 uM after 48 hrs by annexin V-FITC/propidium iodide staining based flow cytometry (reference value: 0.41%); format: functional
[10] = test system: Mus musculus; experiment: Toxicity in Balb/c mouse assessed as weight loss at 45 to 130 mg/kg, ip for 16 consecutive days; format: organism-based; details: in vivo
[11] = MRT (0 to infinity) in Sprague-Dawley rat at 20 mg/kg, po administered as single dose by HPLC analysis; format: ADME, organism-based; details: in vivo
[12] = test system: NCI-H460; experiment: Induction of apoptosis in human NCI-H460 cells assessed as late apoptotic cells at 1 uM after 48 hrs by annexin V-FITC/propidium iodide staining based flow cytometry (reference value: 1.29%); format: functional
[13] = target: CDK4/CDK9 (Homo sapiens) (UniProt P11802+P50750); experiment: Inhibition of CDK4/CDK9 in human HepG2 cells assessed as reduction in Rb phosphorylation at Ser807/811 residues at 1 uM after 48 hrs by Western blot method; format: cell-based
[14] = Apparent volume of distribution at steady state in Sprague-Dawley rat at 20 mg/kg, iv administered as single dose by HPLC analysis; format: ADME, organism-based; details: in vivo, read-out: Vdss(app)
[15] = test system: T47D; experiment: Induction of apoptosis in human T47D cells assessed as necrotic cells at 10 uM after 48 hrs by annexin V-FITC/propidium iodide staining based flow cytometry (reference value: 0.8%); format: functional
[16] = test system: Hep 3B2; experiment: Induction of apoptosis in human Hep3B cells assessed as live cells at 10 uM after 48 hrs by annexin V-FITC/propidium iodide staining based flow cytometry (reference value: 97.9%); format: functional
[17] = test system: A549; experiment: Induction of apoptosis in human A549 cells assessed as necrotic cells at 10 uM after 48 hrs by annexin V-FITC/propidium iodide staining based flow cytometry (reference value: […]%); format: functional
[18] = test system: NCI-H460; experiment: Induction of apoptosis in human NCI-H460 cells assessed as early apoptotic cells at 10 uM after 48 hrs by annexin V-FITC/propidium iodide staining based flow cytometry (reference value: 0.11%); format: functional
[19] = test system: NCI-H460; experiment: Downregulation of Cyclin-D1 protein expression in human NCI-H460 cells after 48 hrs by Western blot method; format: functional, cell-based
Procedure, shortened: (§3)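 Treated cells were lysed and CDK4 and cyclin D1 protein levels were assessed by Western blot.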

[20] = test system: Hep 3B2; experiment: Cell cycle arrest in human Hep3B cells assessed as accumulation at G2 phase at 2.5 to 10 uM after 24 hrs by propidium iodide staining based flow cytometry; format: functional; procedure, shortened: as §1
[21] = test system: MDA-MB-231; experiment: Downregulation of Cyclin-D1 protein expression in human MDA-MB-231 cells after 48 hrs by Western blot method; format: functional, cell-based; procedure, shortened: as §3
[22] = Lipophilicity, log P of the compound by HPLC based shake flask method; format: physicochemical
[23] = test system: 4T1; experiment: Antitumor activity against mouse Fluc-labeled 4T1 cells implanted in Balb/c mouse assessed as tumor growth inhibition administered ip daily for 18 days measured after 8 to 25 days by bioluminescence assay; format: functional, organism-based; procedure, shortened: as §2
[24] = test system: A549; experiment: Induction of apoptosis in human A549 cells assessed as necrotic cells at 5 uM after 48 hrs by annexin V-FITC/propidium iodide staining based flow cytometry (reference value: […]%); format: functional
[25] = test system: A549; experiment: Induction of apoptosis in human A549 cells assessed as late apoptotic cells at 1 uM after 48 hrs by annexin V-FITC/propidium iodide staining based flow cytometry (reference value: 0.88%); format: functional
[26] = Cmax in Sprague-Dawley rat at 20 mg/kg, ip administered as single dose by HPLC analysis; format: ADME, organism-based; parameters: dose 20 mg/kg, route intraperitoneal; details: in vivo
[27] = test system: Hep 3B2; experiment: Cell cycle arrest in human Hep3B cells assessed as accumulation at G0/G1 phase at 625 nM after 24 hrs by propidium iodide staining based flow cytometry; format: functional; procedure, shortened: as §1
[28] = test system: MDA-MB-231; experiment: Cell cycle arrest in human MDA-MB-231 cells assessed as accumulation at G0/G1 phase at 625 nM after 24 hrs by propidium iodide staining based flow cytometry; format: functional; procedure, shortened: as §1
[29] = test system: T47D; experiment: Cell cycle arrest in human T47D cells assessed as decrease in S-phase at 625 nM after 24 hrs by propidium iodide staining based flow cytometry; format: functional; procedure, shortened: as §1
[30] = test system: T47D; experiment: Induction of apoptosis in human T47D cells after 48 hrs by annexin V-FITC/propidium iodide staining based flow cytometry; format: functional, cell-based
[31] = test system: 4T1; experiment: Antitumor activity against mouse Fluc-labeled 4T1 cells implanted in Balb/c mouse assessed as tumor growth inhibition at 130 mg/kg, ip administered daily for 18 days measured after 8 to 25 days by bioluminescence assay relative to control; format: functional; details: 4T1, ip, read-out: TGI
[32] = target: Aurora-C/INCENP (Homo sapiens, UniProt Q9NQS7+Q9UQB9); experiment: Inhibition of recombinant human N-terminal His6-tagged Aurora-C (35-end residues)/N-terminal GST-tagged INCENP (821-end residues) expressed in baculovirus infected sf21 cells using AKRRRLSSLRA substrate in presence of [gamma33P]ATP after 10 mins by scintillation counting method
[33] = target: LIM domain kinase 1 (Homo sapiens, UniProt P53667); experiment: Inhibition of recombinant human N-terminal His6-tagged LIMK1 (285 to 638 residues) expressed in baculovirus infected sf21 cells
LIM domain kinase 1, sequence (P53667 whole entry, the tested form may be a part): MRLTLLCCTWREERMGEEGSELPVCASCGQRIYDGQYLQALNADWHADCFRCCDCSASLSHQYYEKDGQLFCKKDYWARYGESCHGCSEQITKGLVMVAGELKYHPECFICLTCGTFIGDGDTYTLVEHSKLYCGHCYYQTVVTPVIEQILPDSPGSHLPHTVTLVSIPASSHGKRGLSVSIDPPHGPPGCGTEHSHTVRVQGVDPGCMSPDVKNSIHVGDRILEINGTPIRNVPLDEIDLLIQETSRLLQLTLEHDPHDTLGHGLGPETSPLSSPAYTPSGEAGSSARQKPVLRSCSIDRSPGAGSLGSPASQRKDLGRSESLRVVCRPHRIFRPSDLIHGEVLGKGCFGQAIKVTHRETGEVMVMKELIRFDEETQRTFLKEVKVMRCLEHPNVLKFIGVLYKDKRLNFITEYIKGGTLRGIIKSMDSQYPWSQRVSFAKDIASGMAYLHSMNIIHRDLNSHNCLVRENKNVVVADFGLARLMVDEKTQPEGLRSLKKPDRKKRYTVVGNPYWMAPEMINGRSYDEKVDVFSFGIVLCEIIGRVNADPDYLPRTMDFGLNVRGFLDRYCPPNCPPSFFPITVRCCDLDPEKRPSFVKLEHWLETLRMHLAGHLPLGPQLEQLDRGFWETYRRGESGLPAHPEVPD

T1 sequence (Q13547 whole entry): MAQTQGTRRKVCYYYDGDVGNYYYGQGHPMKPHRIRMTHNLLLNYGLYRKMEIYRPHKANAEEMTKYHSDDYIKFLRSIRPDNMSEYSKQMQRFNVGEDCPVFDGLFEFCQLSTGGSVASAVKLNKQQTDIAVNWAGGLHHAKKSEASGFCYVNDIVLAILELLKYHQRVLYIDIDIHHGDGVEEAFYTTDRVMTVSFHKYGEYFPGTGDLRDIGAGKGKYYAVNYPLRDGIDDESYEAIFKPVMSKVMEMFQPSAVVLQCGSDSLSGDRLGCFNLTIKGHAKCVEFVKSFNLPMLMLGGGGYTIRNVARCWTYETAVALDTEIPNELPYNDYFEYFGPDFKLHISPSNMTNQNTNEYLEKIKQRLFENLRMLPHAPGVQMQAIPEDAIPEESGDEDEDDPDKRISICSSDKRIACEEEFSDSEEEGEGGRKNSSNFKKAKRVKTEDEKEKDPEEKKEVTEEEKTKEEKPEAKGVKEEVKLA
Aurora-C/INCENP, sequence (Q9UQB9 whole entry, the tested form may be a part): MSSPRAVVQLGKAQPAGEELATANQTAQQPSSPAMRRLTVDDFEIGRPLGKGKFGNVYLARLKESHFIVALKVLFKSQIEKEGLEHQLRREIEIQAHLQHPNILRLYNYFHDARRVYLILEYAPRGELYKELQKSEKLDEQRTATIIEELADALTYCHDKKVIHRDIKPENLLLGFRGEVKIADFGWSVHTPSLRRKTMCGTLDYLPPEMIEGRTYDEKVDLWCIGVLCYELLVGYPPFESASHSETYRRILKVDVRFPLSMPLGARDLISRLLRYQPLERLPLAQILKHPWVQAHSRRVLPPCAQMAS
Aurora-C/INCENP, sequence (Q9NQS7 whole entry, the tested form may be a part): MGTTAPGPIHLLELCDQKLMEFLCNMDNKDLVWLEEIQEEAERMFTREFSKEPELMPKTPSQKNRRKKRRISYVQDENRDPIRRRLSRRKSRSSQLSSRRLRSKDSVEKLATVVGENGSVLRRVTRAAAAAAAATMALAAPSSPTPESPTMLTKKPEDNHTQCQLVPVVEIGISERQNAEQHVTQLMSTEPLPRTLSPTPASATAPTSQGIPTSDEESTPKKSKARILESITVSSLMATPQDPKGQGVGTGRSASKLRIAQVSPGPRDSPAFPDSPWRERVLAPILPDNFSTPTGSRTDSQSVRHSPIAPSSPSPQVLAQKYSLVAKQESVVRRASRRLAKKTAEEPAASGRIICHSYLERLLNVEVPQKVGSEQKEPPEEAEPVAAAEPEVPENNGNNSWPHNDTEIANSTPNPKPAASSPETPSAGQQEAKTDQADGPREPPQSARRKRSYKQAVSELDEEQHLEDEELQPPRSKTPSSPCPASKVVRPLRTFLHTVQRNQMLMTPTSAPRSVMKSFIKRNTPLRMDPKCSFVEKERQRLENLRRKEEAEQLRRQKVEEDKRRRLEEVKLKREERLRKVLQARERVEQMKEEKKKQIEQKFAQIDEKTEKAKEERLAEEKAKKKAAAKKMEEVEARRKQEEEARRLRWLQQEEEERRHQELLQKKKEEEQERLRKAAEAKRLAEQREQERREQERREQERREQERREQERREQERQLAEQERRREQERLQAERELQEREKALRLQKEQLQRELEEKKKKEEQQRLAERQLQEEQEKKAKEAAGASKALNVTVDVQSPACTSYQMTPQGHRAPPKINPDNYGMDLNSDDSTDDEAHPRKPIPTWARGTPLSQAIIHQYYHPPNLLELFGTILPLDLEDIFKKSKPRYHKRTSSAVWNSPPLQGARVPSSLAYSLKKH
CDK4/CDK9 (Homo sapiens), sequence (P11802 whole entry, looked up): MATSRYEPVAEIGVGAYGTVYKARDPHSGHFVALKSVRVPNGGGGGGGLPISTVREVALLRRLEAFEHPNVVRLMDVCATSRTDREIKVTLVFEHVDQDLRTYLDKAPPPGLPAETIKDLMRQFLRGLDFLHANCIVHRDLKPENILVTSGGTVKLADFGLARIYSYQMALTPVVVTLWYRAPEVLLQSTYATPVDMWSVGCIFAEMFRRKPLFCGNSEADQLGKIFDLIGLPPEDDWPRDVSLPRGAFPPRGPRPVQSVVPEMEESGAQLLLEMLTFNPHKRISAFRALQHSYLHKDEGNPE
CDK4/CDK9 (Homo sapiens), sequence (P50750 whole entry, looked up): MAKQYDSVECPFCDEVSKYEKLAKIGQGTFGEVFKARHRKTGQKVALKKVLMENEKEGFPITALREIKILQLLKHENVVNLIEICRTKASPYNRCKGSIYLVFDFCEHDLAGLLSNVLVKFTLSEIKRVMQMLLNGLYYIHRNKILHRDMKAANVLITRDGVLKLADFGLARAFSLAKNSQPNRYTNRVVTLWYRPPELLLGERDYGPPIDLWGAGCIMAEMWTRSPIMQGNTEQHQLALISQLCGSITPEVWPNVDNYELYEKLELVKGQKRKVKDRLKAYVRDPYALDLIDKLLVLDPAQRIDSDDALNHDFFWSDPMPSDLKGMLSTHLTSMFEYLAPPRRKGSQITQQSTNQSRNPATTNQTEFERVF

## CN(C)C(=O)c1cc2cnc(Nc3ccc(NC(=O)CCCCCCC(=O)NO)cc3)nc2n1C1CCCC1
[1]
  IC50: 2590 nM
[2]
  Activity: Dose-dependent effect
[3]
  inhibition: Active
[4]
  inhibition: Active
[5]
  Activity: Active
[6]
  inhibition in vivo at 90 mg/kg: 78.4%
[7]
  Activity: 11.1%
[8]
  Activity: 2.6%
[9]
  Activity: 0.57%
[10]
  Activity: Non-Toxic
[11]
  MRT inf: 20.3 h
[12]
  Activity: 1.48%
[13]
  inhibition: Active
[14]
  Vd: 49 L/kg
[15]
  Activity: 2.62%
[16]
  Activity: 72.8%
[17]
  Activity: 6.38%
[18]
  Activity: 3.95%
[19]
  Activity: Dose-dependent effect
[20]
  Activity: Active
[21]
  Activity: Dose-dependent effect
[22]
  logP: 2.62
[23]
  TGI: Dose-dependent effect
[24]
  Activity: 4.16%
[25]
  Activity: 1.93%
[26]
  Cmax: 360 ng/mL
[27]
  Activity: Active
[28]
  Activity: Active
[29]
  Activity: Active
[30]
  Activity: Dose-dependent effect
[31]
  inhibition in vivo at 130 mg/kg: 84.8%
[32]
  IC50: 22 nM
[33]
  IC50: 44 nM
